Bioassay records deposited in PubChem BioAssay by Broad Institute.
Rows were chosen to be rich in hits. Some 2% of all compounds tested hit in one or more screens of this group.
PglD DTNB: PglD (C. jejuni) enzyme inhibition; inhibition, % at 12.5 µM; purified PglD enzyme, DTNB colorimetric CoA detection; 0.098% of 360,000 active; in the data active = inhibition above about 16%, passing the limit was not always enough; inconclusive = no clear call, values can overlap the other calls
RAD54 inh: blocks human RAD54 Holliday junction branch migration; FAM/BHQ fluorescence; 0.14% of 360,000 active; Q92698; inhibition, % at 10.4 µM; AID 602329;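 active = mean normalized replicate activity at least 40 and at least half of replicates scoring 40 or more; inconclusive = only one of the two criteria met; inactive = mean below 40 and under half of replicates reaching 40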;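 also: 0% = median of neutral control wells and 100% = median of positive control wells; inhibitors cause a drop in the FAM fluorescence signal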
Xi reactivation: X-chromosome reactivation activator; XiGFP mouse fibroblasts, % GFP-positive cells imaging, 3 d; cells co-treated with 5-aza-dC sensitizer; scaled so ellipticine positive control = 100%; activation, % at 7.58 µM; 0.055% of 360,000 active;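 active = mean normalized replicate activation at least 10% and every replicate at or above 10%; inconclusive = only one of the two criteria met; inactive = mean below 10% and not all replicates reach 10%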;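 also: 0% = median of on-plate neutral control wells and 100% = ellipticine 6 µM median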
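Assay system: SV40-immortalized XiGFP fibroblast cells, line 68-5-11; buffer or medium: DMEM plus 5-aza-dC sensitizer; compound: one concentration, pinned; timing: compounds 3 days, fix/stain 15 min at room temperature; benchmarks: positive control ellipticine, 6 µM final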
E-selectin induc: E-selectin induction on HUVECs. HUVEC E-selectin immunofluorescence imaging; normalized: neutral wells 0, TNF-alpha wells 100. activation, % at 7.58 µM. 0.37% of 260,000 active. AID 686992;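 active = mean E-selectin-positive cell signal at least 10% of the positive control, reached in at least 60% of replicates, without over 20% cell loss; inconclusive = no rule given, readout overlaps actives, possibly toxicity-flagged; inactive = the rest, including those meeting only one limit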
Target sequence (P16581 whole entry, looked up): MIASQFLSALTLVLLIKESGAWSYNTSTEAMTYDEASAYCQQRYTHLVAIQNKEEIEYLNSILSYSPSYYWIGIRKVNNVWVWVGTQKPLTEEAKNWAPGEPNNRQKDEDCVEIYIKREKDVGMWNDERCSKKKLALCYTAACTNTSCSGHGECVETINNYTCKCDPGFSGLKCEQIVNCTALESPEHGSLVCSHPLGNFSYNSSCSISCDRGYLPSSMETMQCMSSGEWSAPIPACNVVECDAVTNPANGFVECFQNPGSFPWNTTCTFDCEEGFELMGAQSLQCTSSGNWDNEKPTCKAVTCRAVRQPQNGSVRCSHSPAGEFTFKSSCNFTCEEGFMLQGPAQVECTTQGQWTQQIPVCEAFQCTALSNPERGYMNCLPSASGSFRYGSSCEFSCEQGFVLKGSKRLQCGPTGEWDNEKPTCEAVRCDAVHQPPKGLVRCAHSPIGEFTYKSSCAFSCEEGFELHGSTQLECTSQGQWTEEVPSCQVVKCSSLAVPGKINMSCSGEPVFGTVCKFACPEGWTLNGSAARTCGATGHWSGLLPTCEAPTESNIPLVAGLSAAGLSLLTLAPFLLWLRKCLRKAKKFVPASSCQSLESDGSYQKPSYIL
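assay system = HUVEC, human umbilical vein endothelial cells | input = 3,000 HUVEC seeded per well | medium = EGM-2 growth medium on 0.1% gelatin-coated wells | dosing = one compound dose added by pin transfer | signal = immunofluorescence imaging | read-out basis = % PE-positive cells | control set = TNF-alpha, DMSO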
RAD52 inh: RAD52 (human) annealing inhibition; 0.46% of 360,000 active; inhibition, % at 18.7 µM; AID 651710; P43351; recombinant RAD52 DNA annealing, FRET fluorescence;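 active = every replicate showing at least 50% inhibition; inconclusive = mean inhibition at least 50% but not in every replicate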
rRNA inh HTS: inhibits bacterial ribosomal RNA function over humanized ribosomes; 1.6% of 350,000 active; E. coli WT GFP vs humanized-ribosome RFP mutants, fluorescence, 24 h; active compounds read low; DMSO median 0, no signal -100; GFP signal change (wild-type ribosome), % (test concentration not listed);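 active = significant combined selectivity score with lowered wild-type GFP, culture density cut under 30%, mutant RFP and density less affected; inactive = any of these conditions unmet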
DNA binder FP: DNA binding artifact in RAD52 counter-screen | shares compounds with RAD52 inh | Salmon sperm DNA/acridine orange FP displacement | AC50, µM | 8% of 1,000 active;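 active = fitted half-maximal concentration for signal loss at or below twice the highest dose tested, in every separate run, actives reach about 64 µM in these data; inconclusive = runs disagree, or flat partial signal loss, or poor fit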
* hit, by the source's call; i = inactive; ? = inconclusive; . = no result shown.

SMILES	PglD DTNB	RAD54 inh	Xi reactivation	E-selectin induc	RAD52 inh	rRNA inh HTS	DNA binder FP
Nc1nc(-c2ccccc2)c(N=Nc2cccnc2)s1	.	.	0	0	3	4	.
COc1ccccc1NC(=O)c1ccc(NC(=O)c2ccco2)cc1	.	.	0	0	-15	-3	.
C[C@H]1CN([C@@H](C)CO)C(=O)c2cc(NS(=O)(=O)c3ccc(Cl)cc3)ccc2O[C@H]1CN(C)Cc1ccncc1	2	-8	0	-12	0	0	.
Cc1ccc(-c2c[n+](CC(=O)Nc3nc(-c4ccc(F)cc4)cs3)c3n2CCC3)cc1	-5	41	0	0	58*	-59	i
CC1=CC(C)(C)N=C(Nc2nc(C)c3cc(C)cc(C)c3n2)N1	4	32	0	.	79*	-38	i
COc1cc2c(oc(=O)c3cc(C)cc(OC)c32)c2c(C3OC(C)C(O)C(C)(O)C3O)ccc(O)c12 (stereo unspecified)	.	.	0	0	73*	8	i
O=C(C[C@H]1C[C@@H]2c3cc(NC(=O)CC4CC4)ccc3O[C@@H]2[C@@H](CO)O1)NCc1ccccc1	-2	-3	0	0	-5	-1	.
C/C=C/c1ccc([C@H]2[C@@H](CO)N3C(=O)CN(S(=O)(=O)c4cccc(F)c4)C[C@@H]23)cc1	.	.	0	-1	-11	-1	.
Cc1cccc(/C=N/n2c(-c3cc(-c4ccccc4)n[nH]3)n[nH]c2=S)c1	.	.	0	2	3	8	.
C[C@H](CO)N1C[C@H](C)[C@@H](CN(C)C)Oc2ncc(-c3cccc(C(=O)N(C)C)c3)cc2C1=O	5	8	-1	0	-1	7	.
COc1ccccc1CNC(=S)Nc1ccc2nc(N3CCN(C)CC3)cc(C)c2c1	-2	19	0	.	77*	-15	i
C[C@H](CO)N1C[C@H](C)[C@@H](CN(C)C)Oc2ncc(C#CC3(O)CCCC3)cc2C1=O	13	3	0	0	-54	3	.
CCN1CCN(c2cc(C)c3cc(NC(=O)c4cc(OC)cc(OC)c4)ccc3n2)CC1	3	34	0	.	55*	3	i
O=[N+]([O-])c1ccc(COc2ccccc2CN2CCCC2)cc1	0	9	0	0	77*	-11	i
CN(C)C(=O)c1cccc(-c2ccccc2[C@@H]2[C@@H](C#N)N(C(=O)C3CCCCC3)[C@H]2CO)c1	.	.	0	0	3	1	.
Cc1cc2[nH]c3c(c[n+](C)c4ccccc34)c2cc1C	.	.	0	.	104*	-52	8.5µM*
c1ccc(CCN(Cc2ccccc2)Cc2nc(C3CC3)no2)cc1	.	.	0	0	-21	11	.
COc1ccccc1NC(=O)N[C@@H]1CC[C@@H](CCn2cc(-c3cccnc3)nn2)O[C@@H]1CO	4	-15	1	0	2	1	.
C[C@@H](NC(=O)C[C@H]1C[C@@H]2c3cc(NS(C)(=O)=O)ccc3O[C@@H]2[C@@H](CO)O1)c1ccccc1	-1	-14	0	1	-1	0	.
CCOC(=O)c1c(CSCc2ccccc2)oc2ccc(O)c(CN(C)C)c12	1	24	0	.	61*	-26	i
C[C@@H]1CN([C@H](C)CO)C(=O)c2cc(NC(=O)Nc3ccc(F)cc3)ccc2O[C@@H](C)CCCCO[C@@H]1CN(C)S(=O)(=O)c1cccs1	-8	-7	-1	1	-30	3	.
CCCNc1nc(Cl)nc(NCc2cccnc2)n1	.	.	0	.	85*	17	i
CCC/C(O)=C1\C(=O)CCCC1=NCCc1c(C)[nH]c2ccc(C)cc12	2	-12	0	0	-8	3	.
CC(=O)c1c(NCCc2ccccc2)nc(=S)n(-c2ccccc2)c1C	.	.	0	5	58*	-12	i
COc1ccc(/C=C2\SC(N3CCCCC3)=NC2=O)cc1	-2	-5	0	0	-4	-4	.
SMILES	PglD DTNB	RAD54 inh	Xi reactivation	E-selectin induc	RAD52 inh	rRNA inh HTS	DNA binder FP
COc1cc2cc(CN(CCc3cccc(C)c3)C(=S)NCCCN(C)C)c(=O)[nH]c2cc1OC	.	.	0	-2	51*	-38*	i
CCN1CCN(c2cc(C)c3cc(NC(=O)c4cnccn4)ccc3n2)CC1	-3	47	0	1	59*	-1	i
O=C(CC(C(=O)O)c1cccc(Br)c1)c1ccc(Cl)cc1 (stereo unspecified)	2	9	0	0	108*	-33	i
CCO[C@H]1OC(C(=O)NCc2nc3ccccc3[nH]2)=C[C@@H](c2coc3ccccc3c2=O)[C@@H]1CCCO	.	.	.	.	18	.	.
C=C(C)Cn1c(SCCN2CCOCC2)nc2c1c(=O)[nH]c(=O)n2C	-3	-17	.	.	.	.	.
O=C(Cc1cccnc1)N1CC2(C1)[C@H](c1ccccc1)[C@@H](CO)N2C(=O)C1CCCCC1	.	.	0	1	-16	1	.
CN=c1scc(-c2ccc([N+](=O)[O-])cc2)n1/N=C/c1ccco1	-4	1	0	0	-25	-18	.
Cc1ccc(-c2nc(C(=O)NCCCN3CCOCC3)cc3c2[nH]c2ccccc23)cc1	1	30	.	.	94*	.	i
CCOc1cc2[nH]c(=S)n(Cc3ccc(C(=O)NCCN(CC)CC)cc3)c(=O)c2cc1OCC	-6	45	0	0	53*	14	i
Cc1cccc(-c2ccc3[nH]c4c(c3c2)CCN2C[C@H]3[C@H](C)ON(C)[C@H]3C[C@@H]42)c1	4	0	0	0	60*	3	i
CC(C)CCNC(=O)[C@H](CSCc1ccccc1)N1Cc2ccccc2C1=O	-6	1	1	.	-9	-7	.
O=[N+]([O-])c1ccc(CN2CCN(c3ccccc3)CC2)o1	3	-3	0	2	-25	18	.
CCCCCCOc1ccc(/C(C)=N/NC2=NCCN2)cc1	0	44	0	4	54*	-53	i
COc1ccc(-c2csc(NC(=S)NC(=O)/C=C/c3ccco3)n2)cc1OC	.	.	0	.	-6	-14	.
COCC(=O)Nc1ccc2c(c1)OC[C@@H](C)NC[C@@H](C)[C@@H](OC)CN(C)C2=O	-4	-5	0	0	-10	4	.
CC(=O)c1ccc(-c2cnc3c(NC=O)cc(-c4ccc(N5CCN(C)CC5)cc4)cn23)cc1	-2	35	0	.	67*	-3	i
COc1cccc2sc3ccc(C#CC4(N)CCCCC4)cc3c(=O)c12	9	?	0	.	90*	-38	i
Cc1c(CCOC(=O)c2cc([N+](=O)[O-])cc([N+](=O)[O-])c2)sc[n+]1CC(=O)c1ccc(Br)cc1	.	.	0	.	94*	-15	i
COc1ccc(C(NC(=O)C2CCN(CCOc3ccc(Cl)cc3Cl)CC2)c2cccs2)cc1 (stereo unspecified)	-5	4	0	0	-77	-51	.
CCN1/C(=C/c2sc(-c3ccccc3C)c[n+]2C)Sc2ccccc21	.	.	0	-4	69*	-54	i
